# ChEMBL document CHEMBL2424600, “Synthetic polyamines activating autophagy: effects on cancer cell death” (Eur J Med Chem, 2013)
# Activity calls are given as the source filed them. The rule behind the calls is not given here.
# Assays:
# HeLa [1] = experiment: Cytotoxicity against human HeLa cells assessed as decrease in cell survival up to 3 mM after 24 hrs by trypan blue exclusion assay in presence of N-acetylcysteine; format: functional, cell-based
# Method in brief: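 HeLa exposed 24 h to the indicated concentrations with or without 5 mM N-acetylcysteine. Survival by trypan blue exclusion relative to control; triplicate means ± S.E.M.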
# [2] = Cytotoxicity against human SH-SY5Y cells assessed as cell survival after 24 hrs by trypan blue exclusion assay; format: functional, cell-based
# Method in brief: (§1)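 Cells exposed 24 h to increasing concentrations (DMSO vehicle, 0.1% of medium; controls got DMSO) at 37 °C, 5% CO2. Viability by trypan blue exclusion, triplicate samples, at least 10 fields counted each; survival as % of viable cells vs control. IC50 read from dose–response curve as concentration giving 50% survival.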
# HeLa [3] = experiment: Induction of autophagy in human HeLa cells assessed as appearance of acidic vesicular organelles at 2 uM after 3 hrs by acridine orange staining-based immunofluorescence microscopic analysis; format: functional, cell-based
# Method in brief: (§2)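 HeLa treated 3 h with DMSO or 2 µM, with or without 2 h pretreatment with 5 mM NAC; stained with acridine orange and imaged by fluorescence microscopy for cells with orange–red acidic vesicular organelles. Two independent experiments.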
# HeLa [4] = experiment: Induction of autophagy in human HeLa cells transfected with Atg5 siRNA assessed as acidic vesicles accumulation at 2 uM after 24 hrs by acridine orange staining-based immunofluorescence microscopic analysis relative to cell transfected with control siRNA; format: functional
# Method in brief: (§3)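 HeLa at 50% confluence transfected 24 h with 100 nM (final) Atg5 or control siRNA, then after a further 24 h incubated 24 h ± 2 µM compound. Cell death by trypan blue; acidic vesicle accumulation by acridine orange staining. Atg5 knockdown checked by blot. Triplicate means ± S.E.M.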
# HeLa [5] = experiment: Cytotoxicity against human HeLa cells assessed as cell survival after 48 hrs by trypan blue exclusion assay; format: functional, cell-based
# Method in brief: (§4)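 Cells exposed 48 h to increasing concentrations in DMSO (0.1% of medium) at 37 °C, 5% CO2. Trypan blue exclusion counts, at least 10 fields per sample, survival as % of viable control cells. IC50 interpolated from dose–response curve; means ± S.E.M. of three to four replicates.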
# U2OS [6] = experiment: Cytotoxicity against human U2OS cells assessed as cell survival after 24 hrs by trypan blue exclusion assay; format: functional, cell-based; method in brief: as §1
# HeLa [7] = experiment: Induction of autophagy in human HeLa cells assessed as appearance of acidic vesicular organelles at 2 uM after 3 hrs by acridine orange staining-based immunofluorescence microscopic analysis in presence of N-acetylcysteine; format: functional, cell-based; method in brief: as §2
# HeLa [8] = experiment: Induction of apoptosis in human HeLa cells assessed as increase in caspase 3/7 activity at 2 uM after 24 hrs by DEVD-based fluorometric analysis; format: functional, cell-based
# Method in brief: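 HeLa treated 24 h with 25 µM DENSPM (positive control) or the indicated concentrations of compound; DEVDase (caspase 3/7) activity measured. Means ± S.E.M. of three replicates vs control.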
# LoVo [9] = experiment: Cytotoxicity against human LoVo cells assessed as cell survival after 48 hrs by trypan blue exclusion assay; format: functional, cell-based; method in brief: as §4
# HeLa [10] = experiment: Induction of intracellular peroxide formation in human HeLa cells at 2 uM after 3 hrs by DCFDA staining-based flow cytometric analysis; format: functional, cell-based
# Method in brief: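 HeLa treated 3 h with 2 µM, then loaded with 5 µM DCFDA for 30 min at 37 °C. DCF fluorescence measured by flow cytometry with logarithmic amplification; mean fluorescence channel vs DMSO control.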
# HeLa [11] = experiment: Induction of autophagy in human HeLa cells assessed as appearance of vacuoles in cytoplasm containing mitochondrion at 2 uM after 24 hrs by transmission electron microscopic analysis; format: functional, cell-based
# Method in brief: (§5)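 HeLa seeded on glass slides at 1.3 × 10^6 cells/well for 24 h, treated 24 h with 2 µM, fixed in 2.5% glutaraldehyde in 0.1 M phosphate buffer 2 h at 4 °C, post-fixed in 1% OsO4 1 h at 4 °C, examined by transmission electron microscopy for cytoplasmic vacuoles.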
# HeLa [12] = experiment: Cytotoxicity against human HeLa cells assessed as decrease in cell survival at 2 uM after 24 hrs by trypan blue exclusion assay in presence of DFMO; format: functional, cell-based
# Method in brief: (§6)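 HeLa given 2 µM for 24 h with uptake-modifying conditions: 0.5 mM spermine plus 1 mM aminoguanidine (inhibits serum amine oxidases); 0.1 mM DFMO with 48 h pretreatment; or medium adjusted to pH 6.4 with HCl instead of 7.2. Survival by trypan blue exclusion vs control; triplicate means ± S.E.M.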
# HeLa [13] = experiment: Cytotoxicity against human HeLa cells assessed as decrease in cell survival at 2 uM after 24 hrs by trypan blue exclusion assay in presence of Z-VADfmk; format: functional, cell-based
# Method in brief: (§7)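 HeLa pretreated 2 h with Z-VADfmk (50 µM) or necrostatin-1 (20 µM), then exposed to compound for 24 h. Viability by trypan blue exclusion, survival as % of viable control cells; means ± S.E.M. of three determinations.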
# HeLa [14] = experiment: Cytotoxicity against human HeLa cells transfected with Atg5 siRNA assessed as decrease in cell survival at 2 uM after 24 hrs by trypan blue exclusion assay; format: functional, cell-based; method in brief: as §3
# Thymocyte = experiment: Cytotoxicity against rat thymocytes assessed as cell survival after 24 hrs by trypan blue exclusion assay; format: cell-based; method in brief: as §1
# HeLa [15] = experiment: Induction of autophagy in human HeLa cells assessed as conversion of LC3-1 protein to LC3-2 protein at 2 uM after 3 hrs by Western blot analysis in presence of N-acetylcysteine; format: functional, cell-based
# Method in brief: (§8)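 HeLa treated 3 h with 2 µM in presence or absence of 5 mM NAC; 50 µg protein analysed by Western blot with monoclonal antibody recognising LC3-I (18 kDa) and LC3-II (16 kDa).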
# HeLa [16] = experiment: Induction of apoptosis in human HeLa cells assessed as nuclear fragmentation at 2 uM after 24 hrs by DAPI staining assay; format: functional, cell-based
# Method in brief: (§9)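 HeLa treated 24 h with 2 µM, then stained with DAPI and scored for chromatin condensation and nuclear fragmentation/condensation.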
# HL-60 [17] = experiment: Cytotoxicity against human HL60 cells assessed as cell survival after 24 hrs by trypan blue exclusion assay; format: functional, cell-based; conditions: HL-60, 24 h; method in brief: as §1
# HeLa [18] = experiment: Induction of autophagy in human HeLa cells assessed as conversion of LC3-1 protein to LC3-2 protein at 2 uM after 3 hrs by Western blot analysis; format: functional, cell-based; method in brief: as §8
# HeLa [19] = experiment: Cytotoxicity against human HeLa cells assessed as decrease in cell survival at 2 uM after 24 hrs by trypan blue exclusion assay in presence of spermine; format: functional, cell-based; method in brief: as §6
# HeLa [20] = experiment: Cytotoxicity against human HeLa cells assessed as decrease in cell survival at 2 uM after 24 hrs by trypan blue exclusion assay relative to control; format: functional; conditions: read-out: Survival
# Method in brief: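 HeLa cells grown in EMEM with 10% FBS, 1% glutamine, 1% nonessential amino acids, 1 mM pyruvate and antibiotics at 37 °C in 5% CO2. Compound added from DMSO stock (DMSO 0.1% of volume; controls got DMSO only) and exposed 24 h. Viability read by trypan blue exclusion in triplicate samples, at least 10 fields counted. Survival given as % viable cells versus control.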
# [21] = Cytotoxicity against human C-28/I2 cells assessed as cell survival after 24 hrs by trypan blue exclusion assay; format: cell-based; conditions: C28/I2, 24 h; method in brief: as §1
# U2OS [22] = experiment: Cytotoxicity against human U2OS cells assessed as cell survival after 48 hrs by trypan blue exclusion assay; format: functional, cell-based; method in brief: as §4
# HT-29 [23] = experiment: Cytotoxicity against human HT-29 cells assessed as cell survival after 24 hrs by trypan blue exclusion assay; format: functional, cell-based; conditions: HT-29, 24 h; method in brief: as §1
# HeLa [24] = experiment: Cytotoxicity against human HeLa cells assessed as decrease in cell survival at 2 uM after 24 hrs at pH 6.4 by trypan blue exclusion assay; format: functional, cell-based; method in brief: as §6
# HeLa [25] = experiment: Induction of apoptosis in human HeLa cells assessed as chromatin condensation at 2 uM after 24 hrs by DAPI staining assay; format: functional, cell-based; method in brief: as §9
# HeLa [26] = experiment: Induction of autophagy in human HeLa cells assessed as appearance of vacuoles in cytoplasm containing organic materials at 2 uM after 24 hrs by transmission electron microscopic analysis; format: functional, cell-based; method in brief: as §5
# HeLa [27] = experiment: Induction of autophagy in human HeLa cells assessed as conversion of LC3-1 protein to LC3-2 protein at 2 uM after 3 hrs by Western blot analysis in presence of bafilomycin A; format: functional, cell-based
# HeLa [28] = experiment: Induction of apoptosis in human HeLa cells assessed as nuclear condensation at 2 uM after 24 hrs by DAPI staining assay; format: functional, cell-based; method in brief: as §9
# HeLa [29] = experiment: Disruption of mitochondrial membrane potential in human HeLa cells at 2 uM after 4 hrs by DiOC6/propidium iodide staining-based flow cytometric analysis; format: functional
# Method in brief: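 After treatment, HeLa (1 × 10^6 cells/mL) stained with 4 nM DiOC6 for 40 min at 37 °C in the dark, counterstained with 5 µg/mL propidium iodide to exclude dead cells. Flow cytometry with logarithmic amplification, argon laser; mean green fluorescence channel recorded.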
# HT-29 [30] = experiment: Cytotoxicity against human HT-29 cells assessed as cell survival after 48 hrs by trypan blue exclusion assay; format: functional, cell-based; conditions: HT-29, 48 h; method in brief: as §4
# HL-60 [31] = experiment: Cytotoxicity against human HL60 cells assessed as cell survival after 48 hrs by trypan blue exclusion assay; format: functional, cell-based; conditions: HL-60, 48 h; method in brief: as §4
# HeLa [32] = experiment: Cytotoxicity against human HeLa cells assessed as cell survival after 24 hrs by trypan blue exclusion assay; format: functional, cell-based; method in brief: as §1
# HeLa [33] = experiment: Cytotoxicity against human HeLa cells assessed as decrease in cell survival at 2 uM after 24 hrs by trypan blue exclusion assay in presence of necrostatin-1; format: functional, cell-based; method in brief: as §7
# SAOS-2 [34] = experiment: Cytotoxicity against human p53-deficient Saos2 cells assessed as cell survival after 48 hrs by trypan blue exclusion assay; format: functional, cell-based; conditions: SAOS-2, 48 h; method in brief: as §4
# [35] = Cytotoxicity against human SH-SY5Y cells assessed as cell survival after 48 hrs by trypan blue exclusion assay; format: functional, cell-based; method in brief: as §4
# SAOS-2 [36] = experiment: Cytotoxicity against human p53-deficient Saos2 cells assessed as cell survival after 24 hrs by trypan blue exclusion assay; format: functional, cell-based; conditions: SAOS-2, 24 h; method in brief: as §1
# LoVo [37] = experiment: Cytotoxicity against human LoVo cells assessed as cell survival after 24 hrs by trypan blue exclusion assay; format: functional, cell-based; method in brief: as §1
# HeLa [38] = experiment: Induction of autophagy in human HeLa cells assessed as acidic vesicles accumulation at 20 uM after 3 hrs by acridine orange staining-based immunofluorescence microscopic analysis; format: functional, cell-based
# Method in brief: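 HeLa incubated 3 h with 20 µM compound; acidic vesicle accumulation scored after acridine orange staining. Triplicate means ± S.E.M.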
structure (smiles),measurement,setting,value
c1ccc(C(CNCCCCCCNCCCCCCCCCCCCNCCCCCCNCC(c2ccccc2)c2ccccc2)c2ccccc2)cc1,Activity,HeLa [1],inactive
same,IC50,[2],2800 nM
same,Activity,HeLa [3],Active
same,Activity,HeLa [4],inactive
same,IC50,HeLa [5],600 nM
same,IC50,U2OS [6],1100 nM
same,Activity,HeLa [7],inactive
same,Activity,HeLa [8],inactive
same,IC50,LoVo [9],800 nM
same,Activity,HeLa [10],Active
same,Activity,HeLa [11],Active
same,Activity,HeLa [12],Active
same,Activity,HeLa [13],Active
same,Activity,HeLa [14],Active
same,IC50,Thymocyte,6800 nM
same,Activity,HeLa [15],inactive
same,Activity,HeLa [16],inactive
same,IC50,HL-60 [17],1900 nM
same,Activity,HeLa [18],Active
same,Activity,HeLa [19],Active
same,viability at 2 µM,HeLa [20],50%
same,IC50,[21],4300 nM
same,IC50,U2OS [22],400 nM
same,IC50,HT-29 [23],2400 nM
same,Activity,HeLa [24],inactive
same,Activity,HeLa [25],inactive
same,Activity,HeLa [26],Active
same,Activity,HeLa [27],Active
same,Activity,HeLa [28],inactive
same,Activity,HeLa [29],>50%
same,IC50,HT-29 [30],1100 nM
same,IC50,HL-60 [31],700 nM
same,IC50,HeLa [32],1600 nM
same,Activity,HeLa [33],Active
same,IC50,SAOS-2 [34],300 nM
same,IC50,[35],900 nM
same,IC50,SAOS-2 [36],900 nM
same,IC50,LoVo [37],2000 nM
COc1ccccc1CNCCCCCCNCCCCCCCCCCCCNCCCCCCNCc1ccccc1OC,IC50,Thymocyte,> 100000 nM
same,IC50,[21],77000 nM
same,Activity,HeLa [38],Active
same,IC50,HeLa [32],21000 nM
c1ccc(C(CNCCCCCCNCCCCCCCCNCCCCCCNCC(c2ccccc2)c2ccccc2)c2ccccc2)cc1,IC50,Thymocyte,82000 nM
same,IC50,[21],60000 nM
same,Activity,HeLa [38],Active
same,IC50,HeLa [32],18000 nM
